Test results published in ChEMBL document CHEMBL3739289, “Discovery, synthesis and structure-activity analysis of symmetrical 2,7-disubstituted fluorenones as urea transporter inhibitors” (Medchemcomm, 2015).
Activity calls are given as the source filed them. The rule behind the calls is not given here.

Tests used:
Urea transporter 2 = biological target: T1, Urea transporter 2 (Rattus norvegicus, UniProt Q62668); assay: Inhibition of rat UT-A1 expressed in MDCK-UT-A1-AQP1-YFP cells after 15 mins by fluorescence assay; format: cell-based
T1 sequence (Q62668 whole entry): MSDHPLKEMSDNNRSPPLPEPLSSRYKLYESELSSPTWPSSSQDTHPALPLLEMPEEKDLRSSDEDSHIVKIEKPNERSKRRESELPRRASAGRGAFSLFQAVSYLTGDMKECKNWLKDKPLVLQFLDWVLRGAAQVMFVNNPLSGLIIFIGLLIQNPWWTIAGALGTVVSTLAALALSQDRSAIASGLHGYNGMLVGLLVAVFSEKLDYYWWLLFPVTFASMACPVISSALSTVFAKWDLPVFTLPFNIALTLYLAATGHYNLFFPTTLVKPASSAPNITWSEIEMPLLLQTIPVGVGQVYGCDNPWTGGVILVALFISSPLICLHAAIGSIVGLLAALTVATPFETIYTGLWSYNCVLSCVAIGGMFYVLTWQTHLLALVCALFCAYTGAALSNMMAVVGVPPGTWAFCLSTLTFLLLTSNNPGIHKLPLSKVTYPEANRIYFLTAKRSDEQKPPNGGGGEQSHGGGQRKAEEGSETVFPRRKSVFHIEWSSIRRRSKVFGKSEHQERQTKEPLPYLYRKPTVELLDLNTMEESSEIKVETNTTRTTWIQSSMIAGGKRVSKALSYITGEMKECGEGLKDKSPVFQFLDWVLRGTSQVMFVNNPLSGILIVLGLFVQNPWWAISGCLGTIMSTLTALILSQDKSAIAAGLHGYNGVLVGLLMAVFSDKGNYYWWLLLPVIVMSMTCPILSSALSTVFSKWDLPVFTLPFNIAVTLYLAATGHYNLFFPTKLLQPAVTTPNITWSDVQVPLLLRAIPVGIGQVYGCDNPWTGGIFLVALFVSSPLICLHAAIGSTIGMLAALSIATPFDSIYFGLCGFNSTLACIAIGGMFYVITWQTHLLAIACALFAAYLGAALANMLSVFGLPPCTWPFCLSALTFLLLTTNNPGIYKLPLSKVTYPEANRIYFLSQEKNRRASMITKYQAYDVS

Urea transporter 1 = biological target: T2, Urea transporter 1 (Rattus norvegicus, UniProt P97689); assay: Inhibition of UT-B in rat whole blood after 15 mins by RBC lysis assay; format: tissue-based
T2 sequence (P97689 whole entry): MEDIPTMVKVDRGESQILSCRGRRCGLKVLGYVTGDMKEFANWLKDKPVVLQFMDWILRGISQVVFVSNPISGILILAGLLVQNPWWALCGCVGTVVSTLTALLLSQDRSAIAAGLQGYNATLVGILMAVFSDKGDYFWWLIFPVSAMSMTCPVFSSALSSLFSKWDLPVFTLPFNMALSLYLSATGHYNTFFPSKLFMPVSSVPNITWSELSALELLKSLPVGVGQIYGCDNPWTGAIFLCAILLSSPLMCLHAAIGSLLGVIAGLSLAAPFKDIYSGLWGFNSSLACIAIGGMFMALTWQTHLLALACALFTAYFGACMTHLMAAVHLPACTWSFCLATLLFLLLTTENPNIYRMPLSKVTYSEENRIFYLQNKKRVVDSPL
In short: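 Whole rat blood diluted to ~1.5% hematocrit in PBS with 1.25 M acetamide. Erythrocytes exposed to compound for 15 min, then rapidly mixed with PBS. Lysis read as absorbance at 710 nm; % inhibition calculated relative to negative and positive controls.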

[1] = Drug metabolism in rat liver microsomes assessed as cytochrome P450 monooxygenase-mediated oxidation by LC/MS analysis; format: ADME
In short: (§1)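 Compounds incubated with rat liver microsomes plus NADPH for up to 60 min. Parent loss and metabolite appearance followed by LC/MS.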

[2] = Metabolic stability in rat liver microsomes assessed as compound remaining after 15 mins by RP-HPLC analysis in presence of NADPH; format: ADME; conditions: read-out: Stability; in short: as §1
Liver microsome = assay: Drug metabolism in rat liver microsomes assessed as [M+ H-16] formation by LC/MS analysis; format: ADME; conditions: TDE = time-dependent effect
In short: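 Rat liver microsomes incubated with compound in presence of NADPH; disappearance of parent and appearance of metabolite followed by LC/MS over 60 min.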

[3] = biological target: T3, Urea transporter 2 (Rattus norvegicus) (UniProt Q62668); assay: Inhibition of rat UT-A1 expressed in MDCK-UT-A1-AQP1-YFP cells after 40 secs by fluorescence assay; format: cell-based
T3 sequence (whole entry): T1 sequence (Q62668 whole entry)

[4] = biological target: T3, Urea transporter 2 (Rattus norvegicus); assay: Reversible inhibition of rat UT-A1 expressed in MDCK-UT-A1-AQP1-YFP cells at IC50 measured 15 mins post compound washout by fluorescence assay; format: cell-based
[5] = biological target: T3, Urea transporter 2 (Rattus norvegicus); assay: Non competitive inhibition of rat UT-A1 expressed in MDCK-UT-A1-AQP1-YFP cells at IC50 after 15 mins by fluorescence assay in presence of urea; format: cell-based
[6] = Drug level in 1M NaOH treated with compound-18 assessed as compound formation; format: physicochemical

IC50 (Urea transporter 2) [µM] | IC50 (Urea transporter 1) [µM] | Structure (SMILES) | further results
> 50 | 20 | CC(=O)Nc1ccc2c(c1)C(O)c1cc(NC(C)=O)ccc1-2 | 
1.5 | 2.5 | CS(=O)(=O)Nc1ccc2c(c1)C(=O)c1cc(NS(C)(=O)=O)ccc1-2 | 
> 50 | > 50 | Nc1cccc(C(=O)c2cccc(N)c2)c1 | 
18 | 50 | CC(C)C(=O)Nc1ccc2c(c1)C(=O)c1cc(NC(=O)C(C)C)ccc1-2 | 
> 50 | > 50 | Nc1ccc2c(c1)C(=O)c1cc(N)ccc1-2 | 
2 | 1.2 | NC(=O)Nc1ccc2c(c1)C(=O)c1cc(NC(N)=O)ccc1-2 | 
> 50 | > 50 | O=C(COCc1ccccc1)Nc1ccc2c(c1)C(=O)c1cc(NC(=O)COCc3ccccc3)ccc1-2 | 
> 50 | > 50 | CCCC(=O)Nc1ccc2c(c1)C(=O)c1cc(NC(=O)CCC)ccc1-2 | 

More lines, now with the values behind:

Structure (SMILES) | IC50 (Urea transporter 2) [µM] | IC50 (Urea transporter 1) [µM] | further results
O=C(CBr)Nc1ccc2c(c1)C(=O)c1cc(NC(=O)CBr)ccc1-2 | 30 | 10 | 
O=C(COCc1ccccc1)Nc1cccc(C(=O)c2cccc(NC(=O)COCc3ccccc3)c2)c1 | > 50 | > 50 | 
CC(=O)Nc1cccc(C(=O)c2cccc(NC(C)=O)c2)c1 | 18 | 20 | Drug metabolism [1]: metabolite_notdetected; remaining at 0.25 h [2]: > 80%
CC(=O)Nc1ccc2c(c1)C(=O)c1cc(NC(C)=O)ccc1-2 | 1 | 1.5 | Drug metabolism (Liver microsome): tde; Drug metabolism [1]: metabolite_notdetected; remaining at 0.25 h [2]: 60%; inhibition [3]: Active; inhibition [4]: Active; inhibition [5]: Active
CS(=O)(=O)Nc1cccc(C(=O)c2cccc(NS(C)(=O)=O)c2)c1 | > 50 | 30 | 
CCC(=O)Nc1ccc2c(c1)C(=O)c1cc(NC(=O)CC)ccc1-2 | 15 | 5 | 
O=C(CO)Nc1ccc2c(c1)C(=O)c1cc(NC(=O)CO)ccc1-2 | 20 | 25 | 
[N-]=[N+]=NCC(=O)Nc1ccc2c(c1)C(=O)c1cc(NC(=O)CN=[N+]=[N-])ccc1-2 | 20 | 30 | 
O=C1c2cc(NC(=O)C(F)(F)F)ccc2-c2ccc(NC(=O)C(F)(F)F)cc21 | 10 | 7.5 | 
CC(=O)/N=C1\C=CC2=c3ccc(NC(C)=O)cc3=CC2=C1 |  |  | Drug metabolism [6]: metabolite_detected
COCCOCC(=O)Nc1ccc2c(c1)C(=O)c1cc(NC(=O)COCCOC)ccc1-2 | > 50 | 50 | 
CC(=O)Nc1ccc2c(c1)C(=NO)c1cc(NC(C)=O)ccc1-2 | 12 | 25 | Drug metabolism [1]: metabolite_notdetected; remaining at 0.25 h [2]: > 80%
O=C1c2cc([N+](=O)[O-])ccc2-c2ccc([N+](=O)[O-])cc21 | > 50 | > 50 | 
O=C(O)/C=C\C(=O)Nc1ccc2c(c1)C(=O)c1cc(NC(=O)/C=C\C(=O)O)ccc1-2 | 30 | > 50 | 
CC(=O)Nc1ccc2c(c1)S(=O)(=O)c1cc(NC(C)=O)ccc1-2 | 15 | 2 | Drug metabolism [1]: metabolite_notdetected; remaining at 0.25 h [2]: > 80%
O=C1c2cc(N3CCCS3(=O)=O)ccc2-c2ccc(N3CCCS3(=O)=O)cc21 | > 50 | > 50 | 
